Assay results published in ChEMBL document CHEMBL3414496, “Synthesis and biological evaluation of novel 2-heteroarylimino-1,3-thiazolidin-4-ones as potential anti-tumor agents” (Eur J Med Chem, 2015).
Active and inactive are the calls of the source. The calls are words filed in the database; no cut-off is given here.

tested on: HT-29; experiment: Induction of redox status changes in human HT-29 cells assessed as ROS content in presence of 1 mM ascorbic acid by DCF-DA staining based fluorescence assay (reference value: 65.7 +/- 4.7%); conditions: not given

Compound | Activity
COc1ccc(/C=C2\S/C(=N\c3csc(-c4ccc(Cl)cc4)c3)NC2=O)cc1 | 97%

tested on: HT-29; experiment: Induction of ROS generation in human HT-29 cells at cytotoxic IC50 level after 4 hrs by DCF-DA staining based fluorescence assay; type: functional, cell-based; conditions: not given
Summary of the method: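 HT29 cells treated two days after seeding, then loaded with 50 µM DCF-DA for 15 min at 37°C. Cells trypsinized, washed and resuspended in PBS, and 30 000 cells/sample read by flow cytometry (FL-1). Expressed as % of DMSO-treated cells; […] for 1 h served as positive control. Triplicates from three independent experiments.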

Compound | Activity
COc1ccc(/C=C2\S/C(=N\c3csc(-c4ccc(Cl)cc4)c3)NC2=O)cc1 | Active

tested on: HT-29; experiment: Induction of redox status changes in human HT-29 cells assessed as GSH content by fluorescence based microtiter plate method (reference value: 100%); type: functional; conditions: not given
Summary of the method: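 HT29 cells exposed 48 h after seeding for 24 h, then extracted into ice-cold 10% perchloric acid with 2 mM EDTA and spun at 15 000 g. GSH in the supernatant measured by a fluorescence microtiter plate method; pellet protein measured by modified Lowry. Values in nmol GSH/mg protein, shown as % of DMSO controls. Triplicates from three experiments.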

Compound | Activity
CN(C)c1ccc(/C=C2\S/C(=N\c3nc(-c4ccc(Cl)cc4)cs3)NC2=O)cc1 | 109.1%
COc1ccc(/C=C2\S/C(=N\c3csc(-c4ccc(Cl)cc4)c3)NC2=O)cc1 | 88.8%
COc1ccc(/C=C2\S/C(=N\c3nc(-c4ccc(Cl)cc4)cs3)NC2=O)cc1 | 117%

tested on: HT-29; experiment: Induction of cell cycle arrest in human HT-29 cells assessed as accumulation at S phase by propidium iodide staining based flow cytometry (reference value: 23.9 +/- 0.3%); type: functional; conditions: not given

Compound | Activity
COc1ccc(/C=C2\S/C(=N\c3csc(-c4ccc(Cl)cc4)c3)NC2=O)cc1 | 18.2%

tested on: HT-29; experiment: Induction of nuclear fragmentation in human HT-29 cells incubated for 2 days by DAPI staining based UV fluorescent microscopy; type: functional, cell-based; conditions: not given
Summary of the method: (§1)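 HT29 cells in 35 mm dishes treated over two days, fixed in 70% ethanol for 5 min and rinsed with PBS. Stained with 1 µM DAPI in PBS for 15 min and imaged by UV fluorescence microscopy for nuclear morphology.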

Compound | Activity
CN(C)c1ccc(/C=C2\S/C(=N\c3nc(-c4ccc(Cl)cc4)cs3)NC2=O)cc1 | Active
COc1ccc(/C=C2\S/C(=N\c3csc(-c4ccc(Cl)cc4)c3)NC2=O)cc1 | Active
COc1ccc(/C=C2\S/C(=N\c3nc(-c4ccc(Cl)cc4)cs3)NC2=O)cc1 | Active

tested on: HT-29; experiment: Growth inhibition of human HT-29 cells at cytotoxic IC50 level after 3 days by trypan blue dye exclusion assay; type: functional; conditions: not given
Summary of the method: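 HT29 cells treated 48 h after seeding, dosed daily with daily medium change over three days; drug diluted in DMSO, controls 0.1% (v/v) DMSO. Cells trypsinized, mixed 1:1 with 0.04% trypan blue, live cells counted by hematimeter. Reported as mitotic index (treated/DMSO count); triplicates from two independent experiments.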

Compound | growth inhibition (GI)
CN(C)c1ccc(/C=C2\S/C(=N\c3nc(-c4ccc(Cl)cc4)cs3)NC2=O)cc1 | <25%
COc1ccc(/C=C2\S/C(=N\c3csc(-c4ccc(Cl)cc4)c3)NC2=O)cc1 | 90%
COc1ccc(/C=C2\S/C(=N\c3nc(-c4ccc(Cl)cc4)cs3)NC2=O)cc1 | <25%

tested on: HT-29; experiment: Induction of autophagy in human HT-29 cells assessed as increase in beclin-1 protein expression by Western blotting method; type: functional, cell-based; conditions: not given
Summary of the method: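 HT29 cells in flasks treated over two days. Total protein homogenates immunoblotted with anti-beclin-1 (1:500), with GAPDH as loading control.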

Compound | Activity
CN(C)c1ccc(/C=C2\S/C(=N\c3nc(-c4ccc(Cl)cc4)cs3)NC2=O)cc1 | Active
COc1ccc(/C=C2\S/C(=N\c3csc(-c4ccc(Cl)cc4)c3)NC2=O)cc1 | Active
COc1ccc(/C=C2\S/C(=N\c3nc(-c4ccc(Cl)cc4)cs3)NC2=O)cc1 | Active

tested on: HT-29; experiment: Induction of mitochondrial membrane potential loss in human HT-29 cells incubated for 2 days by JC1 staining based UV fluorescent microscopy; type: functional, cell-based; conditions: not given
Summary of the method: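 HT29 cells in dishes exposed to test agents, then 1 µM JC-1 added to the medium for 15 min at 37°C. Cells washed with warm PBS and imaged by fluorescence microscopy for J-aggregates (red channel). 50 µM CCCP for 15 min served as depolarization control.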

Compound | Activity
CN(C)c1ccc(/C=C2\S/C(=N\c3nc(-c4ccc(Cl)cc4)cs3)NC2=O)cc1 | Active
COc1ccc(/C=C2\S/C(=N\c3csc(-c4ccc(Cl)cc4)c3)NC2=O)cc1 | Active
COc1ccc(/C=C2\S/C(=N\c3nc(-c4ccc(Cl)cc4)cs3)NC2=O)cc1 | Active

tested on: HT-29; experiment: Induction of chromatin condensation in human HT-29 cells incubated for 2 days by DAPI staining based UV fluorescent microscopy; type: functional, cell-based; conditions: not given
Summary of the method: as §1

Compound | Activity
CN(C)c1ccc(/C=C2\S/C(=N\c3nc(-c4ccc(Cl)cc4)cs3)NC2=O)cc1 | Active
COc1ccc(/C=C2\S/C(=N\c3csc(-c4ccc(Cl)cc4)c3)NC2=O)cc1 | Active
COc1ccc(/C=C2\S/C(=N\c3nc(-c4ccc(Cl)cc4)cs3)NC2=O)cc1 | Active

tested on: MDA-MB-231; experiment: Cytotoxicity against human MDA-MB-231 cells after 72 hrs by MTT assay; type: functional, cell-based; conditions: MDA-MB-231, 72 h
Summary of the method: (§2)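 Cells seeded at 10^4/well, exposed 24 h later to graded concentrations (0.01–100 µM) for 72 h at 37°C; MTT 0.5 mg/ml for 2 h, formazan dissolved in DMSO, absorbance at 570 nm. […] Colon lines in DMEM, breast lines in RPMI, both with 10% FCS.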

Compound | IC50
CN(C)c1ccc(/C=C2\S/C(=N\c3nc(-c4ccc(Cl)cc4)cs3)NC2=O)cc1 | 300 nM
COc1ccc(/C=C2\S/C(=N\c3csc(-c4ccc(Cl)cc4)c3)NC2=O)cc1 | 1200 nM
COc1ccc(/C=C2\S/C(=N\c3nc(-c4ccc(Cl)cc4)cs3)NC2=O)cc1 | 300 nM

tested on: HT-29; experiment: Induction of cell cycle arrest in human HT-29 cells assessed as accumulation at G0/G1 phase by propidium iodide staining based flow cytometry (reference value: 46.1 +/- 0.4%); type: functional; conditions: not given

Compound | Activity
COc1ccc(/C=C2\S/C(=N\c3csc(-c4ccc(Cl)cc4)c3)NC2=O)cc1 | 1.2%

tested on: HT-29; experiment: Induction of autophagy in human HT-29 cells assessed as increase in acidic vesicles by acridine orange staining based flow cytometry; type: functional, cell-based; conditions: not given
Summary of the method: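 HT29 cells treated for two days with daily medium changes, stained with 1 µg/ml acridine orange for 15 min, then trypsinized and suspended in PBS. FL-3 fluorescence read by flow cytometry on 30 000 cells/sample and expressed in arbitrary units relative to DMSO-treated cells. Triplicates from three independent experiments.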

Compound | Activity
CN(C)c1ccc(/C=C2\S/C(=N\c3nc(-c4ccc(Cl)cc4)cs3)NC2=O)cc1 | Active
COc1ccc(/C=C2\S/C(=N\c3csc(-c4ccc(Cl)cc4)c3)NC2=O)cc1 | Active
COc1ccc(/C=C2\S/C(=N\c3nc(-c4ccc(Cl)cc4)cs3)NC2=O)cc1 | Active

tested on: HT-29; experiment: Induction of cell cycle arrest in human HT-29 cells assessed as accumulation at subG1 phase by propidium iodide staining based flow cytometry (reference value: 6.9 +/- 0.5%); type: functional; conditions: not given

Compound | Activity
COc1ccc(/C=C2\S/C(=N\c3csc(-c4ccc(Cl)cc4)c3)NC2=O)cc1 | 21.6%

tested on: HT-29; experiment: Induction of cell cycle arrest in human HT-29 cells assessed as accumulation at G2/M phase by propidium iodide staining based flow cytometry (reference value: 30 +/- 2%); type: functional; conditions: not given

Compound | Activity
COc1ccc(/C=C2\S/C(=N\c3csc(-c4ccc(Cl)cc4)c3)NC2=O)cc1 | 80.6%

tested on: HT-29; experiment: Induction of redox status changes in human HT-29 cells assessed as RNS content by DAF-2DA staining based fluorescence assay (reference value: 100%); type: functional; conditions: not given
Summary of the method: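 HT29 cells treated two days after seeding, then loaded with 1 µM DAF-2DA for 30 min at 37°C. Cells trypsinized and resuspended in PBS, and 30 000 cells/sample measured by flow cytometry (FL-1). Expressed as % of DMSO-treated cells. Triplicates from three independent experiments.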

Compound | Activity
CN(C)c1ccc(/C=C2\S/C(=N\c3nc(-c4ccc(Cl)cc4)cs3)NC2=O)cc1 | 144.4%
COc1ccc(/C=C2\S/C(=N\c3csc(-c4ccc(Cl)cc4)c3)NC2=O)cc1 | 169.7%
COc1ccc(/C=C2\S/C(=N\c3nc(-c4ccc(Cl)cc4)cs3)NC2=O)cc1 | 103.3%

tested on: HT-29; experiment: Induction of redox status changes in human HT-29 cells assessed as RNS content by DHR123 staining based fluorescence assay (reference value: 100%); type: functional; conditions: not given
Summary of the method: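 HT29 cells treated two days after seeding, then loaded with 25 µM DHR for 20 min at 37°C. Cells trypsinized and resuspended in PBS, and 30 000 cells/sample read by flow cytometry (FL-1). Expressed as % of DMSO controls. Triplicates from three independent experiments.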

Compound | Activity
CN(C)c1ccc(/C=C2\S/C(=N\c3nc(-c4ccc(Cl)cc4)cs3)NC2=O)cc1 | 157.6%
COc1ccc(/C=C2\S/C(=N\c3csc(-c4ccc(Cl)cc4)c3)NC2=O)cc1 | 85.9%
COc1ccc(/C=C2\S/C(=N\c3nc(-c4ccc(Cl)cc4)cs3)NC2=O)cc1 | 80.9%

tested on: HT-29; experiment: Cytotoxicity against human HT-29 cells after 72 hrs by MTT assay; type: functional, cell-based; conditions: HT-29, 72 h
Summary of the method: as §2

Compound | IC50
CN(C)c1ccc(/C=C2\S/C(=N\c3nc(-c4ccc(Cl)cc4)cs3)NC2=O)cc1 | 500 nM
COc1ccc(/C=C2\S/C(=N\c3csc(-c4ccc(Cl)cc4)c3)NC2=O)cc1 | 3800 nM
COc1ccc(/C=C2\S/C(=N\c3nc(-c4ccc(Cl)cc4)cs3)NC2=O)cc1 | 400 nM

tested on: not listed separately; experiment: Cytotoxicity against human HCT116 cells after 72 hrs by MTT assay; type: functional, cell-based; conditions: HCT-116, 72 h
Summary of the method: as §2

Compound | IC50
CN(C)c1ccc(/C=C2\S/C(=N\c3nc(-c4ccc(Cl)cc4)cs3)NC2=O)cc1 | 200 nM
COc1ccc(/C=C2\S/C(=N\c3csc(-c4ccc(Cl)cc4)c3)NC2=O)cc1 | 1300 nM
COc1ccc(/C=C2\S/C(=N\c3nc(-c4ccc(Cl)cc4)cs3)NC2=O)cc1 | 400 nM

tested on: MCF7; experiment: Cytotoxicity against human MCF7 cells after 72 hrs by MTT assay; type: functional, cell-based; conditions: MCF7, 72 h
Summary of the method: as §2

Compound | IC50
CN(C)c1ccc(/C=C2\S/C(=N\c3nc(-c4ccc(Cl)cc4)cs3)NC2=O)cc1 | 100 nM
COc1ccc(/C=C2\S/C(=N\c3csc(-c4ccc(Cl)cc4)c3)NC2=O)cc1 | 1000 nM
COc1ccc(/C=C2\S/C(=N\c3nc(-c4ccc(Cl)cc4)cs3)NC2=O)cc1 | 100 nM

tested on: SW-620; experiment: Cytotoxicity against human SW620 cells after 72 hrs by MTT assay; type: functional, cell-based; conditions: SW-620, 72 h
Summary of the method: as §2

Compound | IC50
CN(C)c1ccc(/C=C2\S/C(=N\c3nc(-c4ccc(Cl)cc4)cs3)NC2=O)cc1 | 200 nM
COc1ccc(/C=C2\S/C(=N\c3csc(-c4ccc(Cl)cc4)c3)NC2=O)cc1 | 28100 nM
COc1ccc(/C=C2\S/C(=N\c3nc(-c4ccc(Cl)cc4)cs3)NC2=O)cc1 | 50 nM

tested on: HT-29; experiment: Reduction in cell growth of human HT-29 cells at cytotoxic IC50 level after 3 days by trypan blue dye exclusion assay; type: functional, cell-based; conditions: not given
Summary of the method: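 HT29 cells treated daily from 48 h after seeding, over three days with daily medium changes, in 0.1% (v/v) DMSO vehicle. Cells trypsinised, mixed 1:1 with 0.04% trypan blue, and living cells counted by haemocytometer under microscope. Mitotic index is treated count relative to DMSO control. Triplicate determinations, two independent experiments, mean ± S.E.M.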

Compound | inhibition
COc1ccc(/C=C2\S/C(=N\c3csc(-c4ccc(Cl)cc4)c3)NC2=O)cc1 | Active

tested on: HT-29; experiment: Reduction in cell viability of human HT-29 cells assessed as reduction in living cell level at cytotoxic IC50 level after 24 to 48 hrs by DCF-DA and propidium iodide staining based flow cytometry; type: functional; conditions: not given
Summary of the method: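 HT29 cells treated two days after seeding, then loaded together with 50 µM DCF-DA and 25 µg/mL propidium iodide for 15 min at 37°C. Cells trypsinised, washed and resuspended in PBS; 30 000 cells per sample read by flow cytometry (FL-1, FL-3). Viable cells (PI-negative, DCF-positive) given as % of total events. Triplicates, two independent experiments.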

Compound | inhibition
COc1ccc(/C=C2\S/C(=N\c3csc(-c4ccc(Cl)cc4)c3)NC2=O)cc1 | Active
